Measured values taken from ChEMBL document CHEMBL1629550 (Antimicrob Agents Chemother, 2008).
Activity calls are given as the source filed them. No cut-off for these calls is given here.

Experiments:
[1] = tested on: Listeria monocytogenes; assay: Antibacterial activity against Listeria monocytogenes EGD-e in BALB/c mouse central nervous system listeriosis model assessed as reduction in bacterial count in liver at 50 mg/kg, ip administered 36 hrs postinfection as single dose measured within 6 hr; type: functional, organism-based; parameters: dose 50 mg/kg
In short: (§1)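 Female BALB/c mice (7–8 weeks) were infected i.v. with 1 × 10^5 EGD-e and given one i.p. dose of 50 mg·kg−1 at 36 h; saline was given to controls. Groups of three were sampled at 1, 6, 24 and 48 h. Blood and homogenized liver, spleen and brain were serially diluted 10-fold on BHI agar and counted after 24 h at 37°C. Results are mean ± SE log10 CFU/organ or per ml blood.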

[2] = tested on: Listeria monocytogenes; assay: Antibacterial activity against Listeria monocytogenes EGD-e in BALB/c mouse central nervous system listeriosis model assessed as mouse survival at 50 mg/kg, ip administered 36 hrs postinfection every 12 hrs for 5 days measured after 2 months; type: functional, organism-based; parameters: dose 50 mg/kg
In short: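 BALB/c females were infected i.v. with 1 × 10^5 EGD-e. Starting 36 h after infection, they were dosed i.p. at 50 mg·kg−1 every 12 h for 5 days (n = 20); saline controls n = 5. Deaths were checked twice daily from 36 h post-infection. Survivors were followed for 2 months for relapse, and survival was analysed by Kaplan-Meier.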

[3] = tested on: Listeria monocytogenes; assay: Antibacterial activity against Listeria monocytogenes EGD-e in BALB/c mouse central nervous system listeriosis model assessed as log reduction in bacterial CFU per ml of blood at 50 mg/kg, ip administered 36 hrs postinfection as single dose measured within 1 hr; type: functional; settings: route intraperitoneal; in short: as §1
[4] = tested on: Listeria monocytogenes; assay: Antibacterial activity against Listeria monocytogenes EGD-e in BALB/c mouse central nervous system listeriosis model assessed as increase in mouse survival at 50 mg/kg, ip administered 36 hrs postinfection as single dose; type: functional; settings: route intraperitoneal
In short: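 Female BALB/c mice, 7–8 weeks old, were infected via the lateral tail vein with 1 × 10^5 EGD-e in 0.5 ml saline. At 36 h they received a single 50 mg·kg−1 i.p. dose in isotonic saline (0.1 ml), with n = 12. Controls got saline (n = 5). Death was checked twice daily from 36 h, and survivors were followed 2 months. Results were plotted as Kaplan-Meier estimates.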

[5] = tested on: Listeria monocytogenes; assay: Antibacterial activity against Listeria monocytogenes EGD-e in BALB/c mouse central nervous system listeriosis model assessed as reduction in bacterial count in spleen at 50 mg/kg, ip administered 36 hrs postinfection as single dose measured within 6 hr; type: functional, organism-based; parameters: dose 50 mg/kg; in short: as §1
[6] = tested on: Listeria monocytogenes; assay: Antibacterial activity against Listeria monocytogenes EGD-e in BALB/c mouse central nervous system listeriosis model assessed as increase in mouse survival at 50 mg/kg, ip administered 36 hrs postinfection every 12 hrs for 5 days; type: functional; settings: route intraperitoneal
In short: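 Female BALB/c mice, 7–8 weeks old, were infected i.v. via the tail vein with 1 × 10^5 EGD-e in 0.5 ml saline. From 36 h they received 50 mg·kg−1 i.p. in isotonic saline (0.1 ml) every 12 h for 5 days, with n = 20. Controls got saline (n = 5). Death was checked twice daily, and survivors were followed 2 months for relapse. Results were plotted as Kaplan-Meier estimates.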

[7] = tested on: Listeria monocytogenes; assay: Antibacterial activity against Listeria monocytogenes EGD-e in BALB/c mouse central nervous system listeriosis model assessed as reduction in bacterial count in spleen at 50 mg/kg, ip administered 36 hrs postinfection as single dose measured within 1 hr; type: functional, organism-based; parameters: dose 50 mg/kg; in short: as §1
[8] = Cmax in plasma in Listeria monocytogenes EGD-e infected BALB/c mouse central nervous system listeriosis model at 50 mg/kg, ip administered 36 hrs postinfection as single dose; type: ADME, organism-based; parameters: dose 50 mg/kg, route intraperitoneal
In short: (§2)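 Female BALB/c mice, 7–8 weeks old, were infected i.v. via the tail vein with 1 × 10^5 EGD-e. At 36 h they received one i.p. dose of 50 mg·kg−1 in isotonic saline. Groups of six were killed at 0–480 min. Blood-cleared brain homogenate and plasma were deproteinized with acetonitrile, with ciprofloxacin as internal standard, and analysed by reverse-phase HPLC with fluorescence detection (ex 290/em 550 nm). Cmax was read from the curves; AUC24 was calculated by the trapezoidal rule.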

[9] = tested on: Listeria monocytogenes; assay: Antibacterial activity against Listeria monocytogenes EGD-e in BALB/c mouse central nervous system listeriosis model assessed as reduction in bacterial count in liver at 50 mg/kg, ip administered 36 hrs postinfection as single dose measured within 1 hr; type: functional, organism-based; parameters: dose 50 mg/kg; in short: as §1
[10] = AUC (24 hrs) in plasma in Listeria monocytogenes EGD-e infected BALB/c mouse central nervous system listeriosis model at 50 mg/kg, ip administered 36 hrs postinfection as single dose; type: ADME, organism-based; parameters: time < 24 hr, dose 50 mg/kg, route intraperitoneal; in short: as §2

CC1(C)S[C@@H]2[C@H](NC(=O)[C@H](N)c3ccc(O)cc3)C(=O)N2[C@H]1C(=O)O [AMOXICILLIN]
Activity [1]: Active | Activity [2]: Active | FC [3]: 1 | Time [4]: 12 h | Activity [5]: Active | Activity [6]: 75%

COc1c(N2C[C@@H]3CCCN[C@@H]3C2)c(F)cc2c(=O)c(C(=O)O)cn(C3CC3)c12 [MOXIFLOXACIN]
Activity [2]: Active | Activity [7]: Active | Cmax [8]: 17300 ng/mL | Activity [9]: Active | Time [4]: 24 h | AUC at 24 h [10]: 27100 ng·h/mL | Activity [6]: 100%
